Assay outcomes from PubChem.
Rtt109 Vps75: inhibitors of C. albicans Rtt109/Vps75 HAT, primary screen, biochemical, ThioGlo CoA-SH fluorescence, plate reader; Histone acetyltransferase RTT109 (Candida albicans (strain SC5314 / ATCC MYA-2876)), …; purified Rtt109/Vps75, 4 h; inhibition, % at 34.9 µM; hit rate 0.16% among 330,000;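 active means inhibition of at least 50% in every replicate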
Target sequence (Q5AAJ8 whole entry, looked up): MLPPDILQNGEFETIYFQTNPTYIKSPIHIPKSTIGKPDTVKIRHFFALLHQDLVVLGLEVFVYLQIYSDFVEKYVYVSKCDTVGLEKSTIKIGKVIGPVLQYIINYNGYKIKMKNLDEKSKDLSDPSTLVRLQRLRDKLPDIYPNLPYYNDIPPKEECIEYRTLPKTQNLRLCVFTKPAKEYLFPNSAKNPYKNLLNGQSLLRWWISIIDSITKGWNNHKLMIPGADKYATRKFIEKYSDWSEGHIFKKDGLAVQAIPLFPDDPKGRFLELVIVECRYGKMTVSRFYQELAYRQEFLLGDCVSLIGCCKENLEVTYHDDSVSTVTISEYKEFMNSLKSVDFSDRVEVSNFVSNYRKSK
PglD inh: C. jejuni PglD acetyltransferase inhibitors, primary screen, biochemical, DTNB colorimetric, single point; UDP-N-acetylbacillosamine N-acetyltransferase PglD (Campylobacter jejuni); purified PglD enzyme, DTNB colorimetric CoA detection; inhibition, % at 12.5 µM; hit rate 0.098% among 360,000; AID 602405, 2012; in the data active means inhibition above about 16%, passing the limit was not always enough
PfHsp90 yeast 2: growth inhibition of PfHsp90-expressing yeast, primary screen, antimalarial PfHsp90 inhibitor project, S. cerevisiae, BacTiter-Glo luminescence, single point, set 2. AID 504621, 2011. inhibition, % at 9.4 µM. BacTiter-Glo ATP, 48 h; yeast lacking PDR1 and PDR3 efflux regulators. hit rate 0.32% among 310,000;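 active means every replicate shows inhibition above about 80%, whatever the replicate mean, limit read from the data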;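 further: 0% = DMSO neutral controls and 100% = 20 µM radicicol positive controls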
FN deposit inh: inhibitors of fibronectin matrix deposition, primary screen, AH1F cells, Alexa488-fibronectin fluorescence, plate reader; inhibition, % at 12.6 µM; hit rate 0.086% among 350,000; AH1F fibroblasts, overnight;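 active means mean inhibition across replicates of 30% or more, regardless of how many single replicates reach that level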;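 further: positive control wells lacked labelled fibronectin entirely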
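Test system: AH1F fibroblast monolayer depositing Alexa488-labelled fibronectin into matrix. Input: 10000 cells per well. Technique: fluorescence, ex 485 nm, em 525 nm. Buffer or medium: DMEM plus 2% serum, read in PBS. Timing: 1 h cell adhesion before compound, then overnight fibronectin incubation. Compound: single dose, pinned. Read-out basis: inhibition from reduced deposited-fibronectin fluorescence.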
SKKanGAS inh: S. pyogenes SKKanGAS growth inhibitors in kanamycin, primary screen, streptokinase expression inhibitor project, SKKanGAS strain, BacTiter-Glo luminescence. 6 h. inhibition, % at 7.5 µM. hit rate 1.3% among 300,000;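 active means mean replicate score, as percent of positive control median, at least 50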;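 further: strain carries kanamycin resistance gene driven by streptokinase promoter and grows in 40 µg/ml kanamycin; loss of luminescence reflects streptokinase promoter inhibition or plain growth inhibition; 0% = median of DMSO wells and 100% = positive control at its reference dose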
CSC inhib: cancer stem cell viability inhibitors, primary screen, luminescence; inhibition, % at 7.5 µM; cancer stem cell-like cells viability; hit rate 1.1% among 300,000; in the data active means inhibition above about 75%; tested in HMLE shEcad cells
Starred values were filed as active, the others as inactive. Most compounds without a hit are left out; they make up all but 1.7% or so of the library.

For CC(C)C1C(C#N)=C(N)Oc2c1c(=O)oc1ccccc21 (centres undefined) the results were PglD inh 11.4.
For CCC(C)NC(=O)c1c(N)n(CCCOC)c2nc3ccccc3nc12 (centres undefined) the results were Rtt109 Vps75 -396.2, PglD inh 5.1, PfHsp90 yeast 2 -7.3, FN deposit inh 2.9, SKKanGAS inh 5.3 and CSC inhib 19.5.
Screening CCCCCCCCCCCCCCCC[N+](C)(C)C returned Rtt109 Vps75 13.4, PglD inh -4.9, PfHsp90 yeast 2 109.1*, FN deposit inh -2.6, SKKanGAS inh 102.9* and CSC inhib 102.0*.
N=C1c2ccccc2CN1NC(=O)c1ccccc1 was read as Rtt109 Vps75 50.8*, PfHsp90 yeast 2 -1.2, FN deposit inh 2.9, SKKanGAS inh -10.2 and CSC inhib -3.5.
`CC(C)NC(=O)N1C[C@@H]2C(c3ccc(Br)cc3)[C@H](C1)N2C` (some centres undefined) gave FN deposit inh 0.9.
`COC(=O)C1=C(C(=O)OC)C2OC1c1cc3ccccc3cc12` gave Rtt109 Vps75 -8.8 and PfHsp90 yeast 2 132.1*.
For CC(=O)N1C[C@@H]2N[C@H](C1)C2c1ccc(Br)cc1 (some centres undefined) the results were FN deposit inh -6.8.
For C[C@]12CCC3C(CCC4=CC(O)CC[C@@]43/C=N/O)C1(O)CCC2C1=CC(=O)OC1 (some centres undefined) the results were Rtt109 Vps75 6.1, PfHsp90 yeast 2 -7.6, FN deposit inh -8.4, SKKanGAS inh 0.8 and CSC inhib 115.4*.
For C=CCN1[C@@H]2CN(CC(F)(F)F)C[C@H]1C2c1ccc(Br)cc1 (some centres undefined) the results were FN deposit inh -5.4.
Screening COc1ccc(CCn2c(O)c(C=NCCN3CCCCC3)c(=O)[nH]c2=O)cc1OC returned Rtt109 Vps75 8.0, PglD inh -1.6, PfHsp90 yeast 2 16.3, FN deposit inh -0.4, SKKanGAS inh 2.0 and CSC inhib 0.2.
`COCCCn1c(N)c(C(=O)Nc2ccccc2)c2nc3ccccc3nc21` gave PglD inh -1.9, FN deposit inh -5.2, SKKanGAS inh 49.7* and CSC inhib 32.9.
Oc1cc(Cl)c(Cl)c(Cl)c1Cl was read as Rtt109 Vps75 -0.5, PglD inh 3.5, PfHsp90 yeast 2 104.2* and FN deposit inh 3.4.
CCC(C)n1c(O)c(/C=N/Nc2ccccc2)c(=O)[nH]c1=S (centres undefined) was read as Rtt109 Vps75 11.1, PfHsp90 yeast 2 -2.0, FN deposit inh -4.0, SKKanGAS inh inconclusive and CSC inhib 82.5*.
For O=C(Nc1ccccc1)c1c(O)c2c(n(Cc3ccco3)c1=O)CCCC2 the results were Rtt109 Vps75 -5.9, PglD inh 7.5, PfHsp90 yeast 2 -0.8, FN deposit inh 0.0, SKKanGAS inh -3.8 and CSC inhib 6.5.
`CCOC(=O)Cc1csc(NC(=O)c2c(O)c3ccccc3n(CCC(C)C)c2=O)n1` gave Rtt109 Vps75 11.8, PfHsp90 yeast 2 -1.3, FN deposit inh -9.3, SKKanGAS inh 67.8* and CSC inhib 17.0.
`C[C@H]1O[C@@H](OC2CC[C@]3(C=O)[C@H]4CC[C@]5(C)[C@@H](C6=CC(=O)OC6)CC[C@]5(O)[C@@H]4CC[C@]3(O)C2)CC2OC(C)(C)OC21` (some centres undefined) gave Rtt109 Vps75 -6.4, PfHsp90 yeast 2 7.7, FN deposit inh 17.5, SKKanGAS inh 0.1 and CSC inhib 100.8*.
